According to ChEMBL document CHEMBL2380225, “Chalcones, inhibitors for topoisomerase I and cathepsin B and L, as potential anti-cancer agents” (Bioorg Med Chem Lett, 2013):

Columns and labels:
[1] = biological target: T1, DNA topoisomerase 1 (Homo sapiens) (UniProt P11387); experiment: Inhibition of human topoisomerase 1 at 20 uM relative to control
T1 sequence (whole entry): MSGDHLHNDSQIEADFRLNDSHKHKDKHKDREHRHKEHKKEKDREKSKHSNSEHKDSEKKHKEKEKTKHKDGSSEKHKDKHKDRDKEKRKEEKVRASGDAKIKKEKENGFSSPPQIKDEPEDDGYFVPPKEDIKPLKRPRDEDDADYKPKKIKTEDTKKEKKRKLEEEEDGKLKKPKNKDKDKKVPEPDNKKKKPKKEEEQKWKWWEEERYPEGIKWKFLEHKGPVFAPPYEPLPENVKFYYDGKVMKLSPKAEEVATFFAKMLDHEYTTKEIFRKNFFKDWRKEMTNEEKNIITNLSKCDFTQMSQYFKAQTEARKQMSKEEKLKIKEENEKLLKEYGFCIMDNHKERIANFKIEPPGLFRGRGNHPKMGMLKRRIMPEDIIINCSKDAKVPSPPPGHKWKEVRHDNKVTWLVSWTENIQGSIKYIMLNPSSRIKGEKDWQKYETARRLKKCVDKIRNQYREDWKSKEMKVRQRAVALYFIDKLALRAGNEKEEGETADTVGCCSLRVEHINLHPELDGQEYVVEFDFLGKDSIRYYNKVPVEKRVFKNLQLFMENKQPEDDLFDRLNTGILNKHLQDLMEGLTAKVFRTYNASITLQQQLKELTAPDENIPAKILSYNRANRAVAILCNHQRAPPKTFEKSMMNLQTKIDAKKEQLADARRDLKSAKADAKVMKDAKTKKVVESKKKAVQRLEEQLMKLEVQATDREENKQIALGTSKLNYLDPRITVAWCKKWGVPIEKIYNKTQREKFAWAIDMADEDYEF
How it was run: (§1)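 Supercoiled DNA relaxation assay with human topoisomerase I or II (Topogen). Compounds were tested at final 100 and 20 μM. Percent inhibition was derived from the inhibition ratio by image analysis and expressed as the mean of triplicate experiments.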

[2] = biological target: T1, DNA topoisomerase 1 (Homo sapiens); experiment: Inhibition of human topoisomerase 1 at 100 uM relative to control; how it was run: as §1
[3] = biological target: DNA topoisomerase 2-alpha (Homo sapiens) (UniProt P11388); experiment: Inhibition of human topoisomerase 2 at 100 uM relative to control; how it was run: as §1
Procathepsin L = Procathepsin L (Homo sapiens, UniProt P07711); experiment: Inhibition of cathepsin L (unknown origin) using Z-FR-AMC as substrate after 30 mins by fluorescence assay
How it was run: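 Calbiochem cathepsin L (4 nM) was reductively pre-activated for 30 min at 37 °C in 0.1 M NaOAc-HCl, 1 mM EDTA, 0.1% β-mercaptoethanol, pH 5.5. Reaction started with compound plus 20 μM Z-FR-AMC and ran 30 min at room temperature. Fluorescence read at 360 nm excitation / 450 nm emission. IC50 is the mean ± SD of triplicate runs.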

Cathepsin B = Cathepsin B (Homo sapiens, UniProt P07858); experiment: Inhibition of cathepsin B (unknown origin) using RR-AMC as substrate after 30 mins by fluorescence assay
SNU-638 = experiment: Cytotoxicity against human SNU638 cells by MTT assay; type: functional, cell-based
How it was run: (§2)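 MTT viability assay on T47D (breast ductal carcinoma) and SNU638 (gastric cancer) human cell lines. IC50 reported as mean ± SD of three separate experiments, each run in triplicate.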

T47D = experiment: Cytotoxicity against human T47D cells by MTT assay; type: functional, cell-based; how it was run: as §2
[4] = biological target: DNA topoisomerase 2-alpha (Homo sapiens) (UniProt P11388); experiment: Inhibition of human topoisomerase 2 at 20 uM relative to control; how it was run: as §1

Chain of Procathepsin L (P07711 whole entry): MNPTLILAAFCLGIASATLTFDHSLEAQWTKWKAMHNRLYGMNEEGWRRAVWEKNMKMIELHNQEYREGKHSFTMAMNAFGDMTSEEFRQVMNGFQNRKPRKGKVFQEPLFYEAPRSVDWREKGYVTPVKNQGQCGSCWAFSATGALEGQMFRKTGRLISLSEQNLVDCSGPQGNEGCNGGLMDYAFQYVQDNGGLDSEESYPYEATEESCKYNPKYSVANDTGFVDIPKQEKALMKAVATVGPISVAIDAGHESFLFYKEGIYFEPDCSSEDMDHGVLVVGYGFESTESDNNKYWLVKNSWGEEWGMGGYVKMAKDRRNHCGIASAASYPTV
Chain of DNA topoisomerase 2-alpha (Homo sapiens) (P11388 whole entry): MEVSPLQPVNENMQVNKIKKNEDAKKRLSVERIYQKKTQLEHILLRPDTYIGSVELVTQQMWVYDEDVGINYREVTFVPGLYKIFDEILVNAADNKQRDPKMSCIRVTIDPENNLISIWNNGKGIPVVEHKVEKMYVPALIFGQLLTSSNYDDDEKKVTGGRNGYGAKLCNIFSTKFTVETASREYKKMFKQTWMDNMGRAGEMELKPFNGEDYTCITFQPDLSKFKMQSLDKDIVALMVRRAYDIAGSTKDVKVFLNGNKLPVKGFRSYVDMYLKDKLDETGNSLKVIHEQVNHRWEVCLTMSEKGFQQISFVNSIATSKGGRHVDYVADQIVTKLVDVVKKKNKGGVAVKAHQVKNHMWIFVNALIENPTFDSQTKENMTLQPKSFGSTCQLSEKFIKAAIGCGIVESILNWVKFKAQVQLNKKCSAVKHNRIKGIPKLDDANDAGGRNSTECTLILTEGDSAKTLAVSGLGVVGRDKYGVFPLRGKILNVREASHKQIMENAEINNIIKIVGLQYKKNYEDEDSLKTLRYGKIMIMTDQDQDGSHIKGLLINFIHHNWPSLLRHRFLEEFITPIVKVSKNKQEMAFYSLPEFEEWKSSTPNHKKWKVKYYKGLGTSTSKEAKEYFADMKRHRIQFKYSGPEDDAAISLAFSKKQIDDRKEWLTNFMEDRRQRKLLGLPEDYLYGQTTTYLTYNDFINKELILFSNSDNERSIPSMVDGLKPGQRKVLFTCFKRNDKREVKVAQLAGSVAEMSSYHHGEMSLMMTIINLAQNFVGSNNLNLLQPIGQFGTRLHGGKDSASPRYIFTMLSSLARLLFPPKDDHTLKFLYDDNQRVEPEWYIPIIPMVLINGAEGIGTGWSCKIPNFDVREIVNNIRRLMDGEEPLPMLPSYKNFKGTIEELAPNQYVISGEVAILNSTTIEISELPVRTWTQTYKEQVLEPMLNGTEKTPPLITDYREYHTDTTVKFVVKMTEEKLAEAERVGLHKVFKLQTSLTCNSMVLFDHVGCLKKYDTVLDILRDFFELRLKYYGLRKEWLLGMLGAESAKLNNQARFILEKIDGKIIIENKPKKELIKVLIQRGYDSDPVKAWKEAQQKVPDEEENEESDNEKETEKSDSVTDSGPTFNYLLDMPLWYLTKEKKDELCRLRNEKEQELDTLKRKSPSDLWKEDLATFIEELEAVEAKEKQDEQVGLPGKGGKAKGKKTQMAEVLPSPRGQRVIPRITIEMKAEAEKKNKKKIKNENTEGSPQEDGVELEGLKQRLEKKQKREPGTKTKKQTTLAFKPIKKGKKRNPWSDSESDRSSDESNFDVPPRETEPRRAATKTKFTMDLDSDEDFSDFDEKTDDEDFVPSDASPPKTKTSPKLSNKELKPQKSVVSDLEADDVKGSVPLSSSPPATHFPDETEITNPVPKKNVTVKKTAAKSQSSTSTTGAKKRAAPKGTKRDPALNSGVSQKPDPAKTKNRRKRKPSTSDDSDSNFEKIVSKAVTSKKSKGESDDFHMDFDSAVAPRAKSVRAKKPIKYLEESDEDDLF

| SMILES | inhibition [1] | inhibition [2] | inhibition [3] | IC50 (Procathepsin L) | IC50 (Cathepsin B) | IC50 (SNU-638) | IC50 (T47D) | inhibition [4] |
| --- | --- | --- | --- | --- | --- | --- | --- | --- |
| COc1ccc(C(=O)/C=C/c2ccc(OC)c(Br)c2)c(O)c1 | 3.8% | 5% | 1% | 45.3 µM | > 100 µM | – | – | – |
| O=C(/C=C/c1ccc(N2CCCC2)cc1)c1ccc(O)cc1 | 60% | 74.7% | 96.8% | 3.15 µM | 1.81 µM | 0.62 µM | 1.37 µM | 19.1% |
| O=C(/C=C/c1ccc(N2CCCC2)cc1)c1ccc([N+](=O)[O-])cc1 | 77.6% | 91.1% | 96.1% | 9.42 µM | 29 µM | > 25 µM | 21.3 µM | 15.3% |
| COc1ccc(/C=C/C(=O)c2ccc(F)cc2)cc1Br | 20.1% | 76.5% | 48.7% | > 100 µM | > 100 µM | > 25 µM | > 25 µM | 0% |
| COc1cc(O)ccc1/C=C/C(=O)c1ccc(O)cc1 [ECHINATIN] | 2.1% | 88.9% | 1.6% | 30.3 µM | 57.7 µM | 10.4 µM | 12.1 µM | – |
| COc1ccc(C(=O)/C=C/c2ccc(F)cc2)c(O)c1 | 60% | 81.2% | 0% | 98.7 µM | > 100 µM | 18.4 µM | 21.9 µM | – |
| COc1cc(O)ccc1/C=C/C(=O)c1ccc(F)cc1 | 9.5% | 95.8% | 0.7% | 73.2 µM | 95.1 µM | 6.3 µM | 8.51 µM | – |
| O=C(/C=C/c1ccc(N2CCCC2)cc1)c1ccc(O)cc1O | 64.4% | 87.1% | 0% | 4.72 µM | 28.7 µM | 5.77 µM | 6.99 µM | – |
| COc1ccc(/C=C/C(=O)c2ccco2)cc1Br | 8.8% | 92% | 24.7% | > 100 µM | > 100 µM | 4.29 µM | 10.9 µM | 0% |
| O=C(/C=C/c1ccc(F)cc1)c1ccc(O)cc1 | 18% | 50.9% | 0% | > 100 µM | > 100 µM | 5.54 µM | 13.8 µM | – |
| CC[C@@]1(O)C(=O)OCc2c1cc1n(c2=O)Cc2cc3ccccc3nc2-1 [CAMPTOTHECIN] | – | – | – | – | – | 0.28 µM | 0.07 µM | – |
| COc1cc(O)ccc1/C=C/C(=O)c1ccc(NC(C)=O)cc1 | 17.3% | 100% | 0% | 39.3 µM | 46.8 µM | 17.4 µM | 12.3 µM | – |
| COc1ccc(/C=C/C(=O)c2ccc(O)cc2O)cc1Br | 8.2% | 73.2% | 2.4% | 67.5 µM | > 100 µM | 2.89 µM | 1.05 µM | – |
| COc1cccc2c1C(=O)c1c(O)c3c(c(O)c1C2=O)C[C@@](O)(C(=O)CO)C[C@@H]3O[C@H]1C[C@H](N)[C@H](O)[C@H](C)O1 [DOXORUBICIN] | – | – | – | – | – | 0.84 µM | 2.91 µM | – |
| COc1cc(O)ccc1/C=C/C(=O)c1ccc(N)cc1 | – | 0.8% | 0% | 32.9 µM | 76.5 µM | – | – | – |
| COc1ccc(/C=C/C(=O)c2cccs2)cc1Br | 2.1% | 74.4% | 5.8% | > 100 µM | > 100 µM | 16.6 µM | 21.9 µM | – |
| COc1cc(O)ccc1C(=O)/C=C/c1ccc(F)cc1 | 61.6% | 86.1% | 0% | 91.2 µM | > 100 µM | > 25 µM | > 25 µM | – |
| O=C(/C=C/c1ccc(F)cc1)c1ccc(O)cc1O | 56.7% | 80.2% | 42.2% | > 100 µM | > 100 µM | 9.43 µM | 8.31 µM | 12.6% |
| COc1cc([C@@H]2c3cc4c(cc3[C@@H](O[C@@H]3O[C@@H]5CO[C@@H](C)O[C@H]5[C@H](O)[C@H]3O)[C@H]3COC(=O)[C@H]23)OCO4)cc(OC)c1O [ETOPOSIDE] | – | – | – | – | – | 2.57 µM | 4.98 µM | – |
| O=C(/C=C/c1ccc(N2CCCC2)cc1)c1ccc(F)cc1 | 73.1% | 90.6% | 0% | 56.5 µM | 54.3 µM | > 25 µM | > 25 µM | – |
| COc1ccc(/C=C/C(=O)c2ccc(O)cc2)cc1Br | 6.6% | 24.8% | 1.2% | 29.8 µM | > 100 µM | – | – | – |
